Measured values reported in ChEMBL document CHEMBL4011636, “Utilization of an Active Site Mutant Receptor for the Identification of Potent and Selective Atypical 5-HT2C Receptor Agonists” (J Med Chem, 2017).

Key:
[1] = molecular target: T1, 5-hydroxytryptamine receptor 2C (Homo sapiens, UniProt P28335); assay: Agonist activity at recombinant human 5-HT2C receptor expressed in HEK293E cells assessed as induction of intracellular Ca2+ levels after 90 secs by Fluo-4-dye based FLIPR assay; type: functional, cell-based, HEK293
T1 sequence (P28335 whole entry): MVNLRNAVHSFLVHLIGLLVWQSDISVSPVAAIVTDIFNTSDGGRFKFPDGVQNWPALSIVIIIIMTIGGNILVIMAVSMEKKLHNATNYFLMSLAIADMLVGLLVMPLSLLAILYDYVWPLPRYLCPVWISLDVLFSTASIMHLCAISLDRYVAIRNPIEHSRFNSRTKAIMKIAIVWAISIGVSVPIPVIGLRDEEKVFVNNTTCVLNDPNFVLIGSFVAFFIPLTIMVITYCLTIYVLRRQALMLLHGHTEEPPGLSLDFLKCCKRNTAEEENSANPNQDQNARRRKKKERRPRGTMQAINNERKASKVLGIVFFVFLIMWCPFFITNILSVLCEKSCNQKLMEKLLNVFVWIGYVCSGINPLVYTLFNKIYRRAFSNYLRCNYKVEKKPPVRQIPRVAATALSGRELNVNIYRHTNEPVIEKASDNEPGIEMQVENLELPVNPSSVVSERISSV
Procedure, shortened: (§1)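 HEK293E cells stably expressing human receptor (VNV isoform for 5-HT2C; ~400−795 fmol/mg protein), grown in DMEM with 10% dialyzed FBS and G418. Cells plated at 20 000/well in serum-free DMEM overnight at 37 °C, then loaded 1 h at room temperature with 5 μM Fluo-4 in HBSS/25 mM HEPES. Eleven compound concentrations added on FLIPR, Ca2+ signal read for 90 s. EC50 from a four-parameter logistic fit, at least triplicate.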

[2] = molecular target: 5-hydroxytryptamine receptor 2A (Homo sapiens, UniProt P28223); assay: Agonist activity at recombinant human 5-HT2A receptor expressed in HEK293E cells assessed as induction of intracellular Ca2+ levels after 90 secs by Fluo-4-dye based FLIPR assay; type: cell-based, HEK293; procedure, shortened: as §1
Sequence of 5-hydroxytryptamine receptor 2A (P28223 whole entry): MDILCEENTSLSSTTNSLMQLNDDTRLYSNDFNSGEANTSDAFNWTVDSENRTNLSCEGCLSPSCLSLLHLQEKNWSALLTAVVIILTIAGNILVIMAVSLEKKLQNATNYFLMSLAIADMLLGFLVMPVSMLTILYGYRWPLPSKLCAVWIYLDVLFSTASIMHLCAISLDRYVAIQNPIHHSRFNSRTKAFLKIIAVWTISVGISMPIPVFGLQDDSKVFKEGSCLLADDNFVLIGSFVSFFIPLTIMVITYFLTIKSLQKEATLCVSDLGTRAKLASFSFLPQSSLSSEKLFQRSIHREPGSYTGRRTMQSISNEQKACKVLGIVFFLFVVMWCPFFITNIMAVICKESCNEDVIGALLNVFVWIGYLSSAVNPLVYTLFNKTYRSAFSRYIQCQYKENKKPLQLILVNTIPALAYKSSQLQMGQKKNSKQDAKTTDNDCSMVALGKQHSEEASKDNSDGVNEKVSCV

[3] = molecular target: 5-hydroxytryptamine receptor 2B (Homo sapiens, UniProt P41595); assay: Agonist activity at recombinant human 5-HT2B receptor expressed in HEK293E cells assessed as induction of intracellular Ca2+ levels after 90 secs by Fluo-4-dye based FLIPR assay; type: cell-based, HEK293; procedure, shortened: as §1
Sequence of 5-hydroxytryptamine receptor 2B (P41595 whole entry): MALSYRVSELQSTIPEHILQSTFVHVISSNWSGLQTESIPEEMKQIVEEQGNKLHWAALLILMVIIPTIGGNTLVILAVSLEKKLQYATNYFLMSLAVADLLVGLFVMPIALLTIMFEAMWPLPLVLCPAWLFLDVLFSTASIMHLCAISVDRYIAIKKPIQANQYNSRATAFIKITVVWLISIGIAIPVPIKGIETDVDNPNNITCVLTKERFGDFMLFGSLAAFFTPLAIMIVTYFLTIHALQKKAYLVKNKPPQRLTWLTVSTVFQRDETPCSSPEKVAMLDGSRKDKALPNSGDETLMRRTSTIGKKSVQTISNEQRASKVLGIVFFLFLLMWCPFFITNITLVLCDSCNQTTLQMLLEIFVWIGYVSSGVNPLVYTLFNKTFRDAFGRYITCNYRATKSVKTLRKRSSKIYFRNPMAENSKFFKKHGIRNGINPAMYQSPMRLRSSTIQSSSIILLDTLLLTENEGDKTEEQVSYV

[4] = molecular target: T2, 5-hydroxytryptamine receptor 2C (Homo sapiens) (UniProt P28335); assay: Intrinsic activity at recombinant human 5-HT2C receptor expressed in HEK293E cells assessed as induction of intracellular Ca2+ levels after 90 secs by Fluo-4-dye based FLIPR assay relative to serotonin; type: functional, cell-based; conditions: HEK293
T2 sequence (whole entry): T1 sequence (P28335 whole entry)
Procedure, shortened: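 FLIPR Fluo-4 Ca2+ assay in HEK293E cells stably expressing the human receptor (VNV isoform for 5-HT2C), eleven-point concentration series, 90 s read. Response normalized to 3 μM serotonin on the same plate (defined as IA = 1). Intrinsic activity taken from a four-parameter logistic fit.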

[5] = Metabolic stability in human liver microsomes assessed as parent compound remaining at […] after 10 mins; type: ADME, microsome; conditions: read-out: Stability

Compound | EC50 [1] | EC50 [2] | EC50 [3] | Intrinsic activity [4] | remaining at 10 min [5]
O=C(c1csc(-c2cccnc2)n1)N1CCOCC1 | > 10 µM | > 10 µM | > 10 µM |  | 
O=C(c1csc(-c2cccc(F)c2Cl)n1)N1CCOCC1 | > 10 µM | > 10 µM | > 10 µM |  | 
CCn1nc(-c2cccc3ccccc23)cc1-c1cccnn1 | 0.015 µM | 0.884 µM | > 10 µM | 1.2 | 17%
CCn1nc(-c2nccc3ccccc23)cc1-c1cccnn1 | 0.291 to 0.518 µM | > 10 µM | > 10 µM | 0.8 | 
O=C(c1csc(-c2cccc(Cl)c2Cl)n1)N1CCCOCC1 | 0.32 to 0.733 µM | > 10 µM | > 10 µM | 0.5 | 
CCn1nc(-c2cccc3ccccc23)cc1-c1nnnn1C | 0.45 µM | 1.8 to 2.5 µM | > 5 µM | 0.6 | 4%
Cc1nc(-c2cccc3ccccc23)sc1C(N)=O | > 10 µM | > 10 µM | > 10 µM |  | 
O=C(c1csc(-c2cccc(Cl)c2Cl)n1)N1CC2CC1CO2 (stereo unspecified) | 0.129 to 0.315 µM | > 10 µM | > 10 µM | 0.8 | 
Cc1cc(-c2cccc3ccccc23)oc1C(=O)N1CCC(CO)CC1 | 1.03 to 2 µM | > 10 µM | > 10 µM | 0.7 | 
O=C(c1csc(-c2cccc(Cl)c2Cl)n1)N1CCCCC1 | 3.1 to 3.7 µM | > 10 µM | > 10 µM | 0.3 | 
CCn1nc(-c2cncc3ccccc23)cc1-c1cccnn1 | 0.53 µM | > 10 µM | > 10 µM | 0.7 | 
Cc1sc(-c2cccc(Cl)c2Cl)nc1C(=O)N1CCOCC1 | 1.52 µM | > 10 µM | > 10 µM | 0.6 | 
O=C(c1csc(-c2cccc3ccccc23)n1)N1CCOCC1 | 0.766 to 1.17 µM | > 10 µM | > 10 µM | 0.6 | 
Cc1nc(-c2cccc(Cl)c2Cl)sc1C(=O)N1CCOCC1 | > 10 µM | > 10 µM | > 10 µM |  | 
Cc1cccc(-c2nc(C(=O)N3CCOCC3)cs2)c1C | 0.501 to 0.705 µM | > 10 µM | > 10 µM | 0.7 | 
Cn1ccnc1-c1cc(-c2cccc3ccccc23)nn1C | 0.058 to 0.088 µM | 0.093 to 0.126 µM | > 10 µM | 0.9 | 15%
O=C(c1nc(-c2cccc(Cl)c2Cl)cs1)N1CCOCC1 | 0.018 to 0.038 µM | > 10 µM | > 10 µM | 0.8 | 
Cc1nc(-c2cccc3ccccc23)n(C)c1C(=O)N1CCC(CO)CC1 | 1.87 µM | > 10 µM | > 10 µM | 0.4 | 
Cc1nc(-c2cccc3ccccc23)sc1C(=O)N1CCNCC1 | 1.04 µM | > 10 µM | > 10 µM | 0.4 | 
O=C(c1nc(-c2cccc3ccccc23)cs1)N1CCOCC1 | 0.729 to 1.62 µM | > 10 µM | > 10 µM | 0.6 | 

Compound | EC50 [1] | EC50 [2] | EC50 [3] | Intrinsic activity [4] | remaining at 10 min [5]
CCn1nc(-c2cccc3ccccc23)cc1-c1ccnn1C | 3.46 to 5 µM | > 10 µM | > 10 µM | 0.3 | 
O=C(c1csc(-c2cccc(Cl)c2F)n1)N1CCOCC1 | 1.27 to 2.4 µM | > 10 µM | > 10 µM | 0.3 | 
CCn1nc(-c2cccc3ncccc23)cc1-c1cccnn1 | 4.53 to 4.73 µM | > 10 µM | > 10 µM | 0.3 | 
O=C(c1csc(-c2ccccc2Cl)n1)N1CCOCC1 | 4.6 µM | > 10 µM | > 10 µM | 0.1 | 
CCn1nc(-c2ccnc3ccccc23)cc1-c1cccnn1 | 0.315 to 0.396 µM | > 10 µM | > 10 µM | 0.6 | 
Cn1cc(-c2cccc3ccccc23)nc1C(=O)N1CCC(CO)CC1 | 1.8 to 3.53 µM | > 10 µM | > 10 µM | 0.7 | 
Cc1nc(-c2cccc3ccccc23)sc1C(=O)N(C)Cc1ccn(C)n1 | 0.013 to 0.019 µM | > 10 µM | > 10 µM | 1 | 
O=C(c1cnc(-c2cccc(Cl)c2Cl)s1)N1CCOCC1 | > 10 µM | > 10 µM | > 10 µM |  | 
COCCNC(=O)c1sc(-c2cccc3ccccc23)nc1C | > 10 µM | > 10 µM | > 10 µM |  | 
Cc1nc(-c2cccc3ccccc23)sc1C(=O)N(C)C | 0.059 to 0.072 µM | > 10 µM | > 10 µM | 1 | 
Cc1sc(-c2cccc3ccccc23)nc1C(=O)N1CCOCC1 | 2.78 µM | > 10 µM | > 10 µM | 0.3 | 
O=C(c1cnc(-c2cccc3ccccc23)s1)N1CCOCC1 | 1.52 to 2.27 µM | > 10 µM | > 10 µM | 0.6 | 
CCn1nc(-c2cccc3ccccc23)cc1-c1cncn1C | 3.85 to 4.39 µM | > 10 µM | > 10 µM | 0.2 | 
CCn1nc(-c2cccc3ccncc23)cc1-c1ccc(N)nn1 | 0.007 µM | > 10 µM | > 5 µM | 1.1 | 
O=C(c1csc(-c2ccc(Cl)cc2Cl)n1)N1CCOCC1 | > 10 µM | > 10 µM | > 10 µM |  | 
CCn1nc(-c2cccc3ccccc23)cc1-c1ccccn1 | 0.576 to 0.613 µM | > 5 µM | > 5 µM | 0.8 | 
O=C(c1nnn(-c2cccc3ccccc23)n1)N1CCC(CO)CC1 | 4.1 to 10 µM | > 10 µM | > 10 µM | 0.3 | 
CCn1nc(-c2cccc3cnccc23)cc1-c1cccnn1 | 1.6 µM | > 5 µM | > 5 µM | 0.7 | 
O=C(c1csc(-c2cccc(Cl)c2Cl)n1)N1CCC(O)CC1 | 0.679 to 0.84 µM | > 10 µM | > 10 µM | 0.7 | 
CCn1nc(-c2cccc3ccccc23)cc1-c1ncccn1 | 1.7 to 1.9 µM | > 5 µM | > 5 µM | 0.4 | 
